The text below walks through data of ChEMBL document CHEMBL1148336, “3-Aminopyrazole inhibitors of CDK2/cyclin A as antitumor agents. 1. Lead finding” (J Med Chem, 2004).

Data set [1] deals with Protein kinase C beta type (Homo sapiens, UniProt P05771). In words: Inhibition of Protein kinase C beta. The method, boiled down: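 PKCβ was commercially sourced. It was used at 0.7–100 nM enzyme with substrate at 5Km and ATP/33P-γ-ATP at 2Km, 1% DMSO, and compound in 3-fold steps from 10 to 0.0015 μM, for 30–90 min at room temperature. Phosphorylated product was separated and counted. Four-parameter logistic IC50, mean of at least two experiments.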

Data set [2] deals with Tyrosine-protein kinase Lck (Homo sapiens, UniProt P06239). In words: Inhibition of p56 lck tyrosine kinase. The method, boiled down:
(§1)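 Radiometric kinase assay. Enzyme (0.7–100 nM) and substrate (5Km) incubated with ATP/33P-γ-ATP (2Km) and compound serially diluted 3-fold from 10 to 0.0015 μM, 1% DMSO, 30–90 min at room temperature. Product separated by SPA, Dowex or phosphocellulose filter, then counted.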

Data set [3] concerns the target Tyrosine-protein kinase ABL (Homo sapiens, UniProt P00519+P42684). In words: Inhibition of V-abl tyrosine kinase (ABL). Type of data set: protein assay. Put shortly: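 ABL at 1.2 nM, recombinant from insect cells, with MBP in 50 mM Hepes pH 7.5, 3 mM MgCl2, 3 mM MnCl2, 1 mM DTT, 3 μM NaVO3. 2Km ATP/33P-γ-ATP, 5Km substrate, 1% DMSO. 3-fold series from 10 μM, 30–90 min at room temperature. SPA readout.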

The target in data set [4] is Inhibitor of nuclear factor kappa-B kinase subunit epsilon (Homo sapiens, UniProt Q14164). In words: Inhibition of IKKi (IKK epsilon) kinase activity. The method, boiled down: as §1
Data set [5] is described as follows: Oral bioavailability after oral (po) administration at a dose of 10 mg/kg was measured in rats. Type of data set: ADME, organism-based. Particulars: rat, in vivo, read-out: Bioavailabiility. The method, boiled down:
(§2)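 Male Sprague Dawley rats (~270), fasted overnight, received a single iv or oral dose in PEG400, 4% Tween 80/dextrose (60:40), three rats per route. Jugular/catheter blood was drawn predose and at 5, 15 and 30 min and 1, 2, 4, 6 and 24 h, and plasma was analysed by LC/MS/MS. Analysis was noncompartmental: Cmax/Tmax observed, AUC by linear trapezoidal rule, and F from dose-normalized oral/iv AUC.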

In data set [6] the target is CDC7/DBF4 (Cell division cycle 7-related protein kinase/Activator of S phase kinase) (Homo sapiens, UniProt O00311). Put plainly: Inhibition of CDC7/DBF4 kinase activity. It counts as protein-complex assay. Put shortly: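 Recombinant CDC7/DBF4 (insect cells), 18 nM, with MCM2 substrate in 50 mM Hepes pH 7.5, 5 mM MgCl2, 1 mM DTT, 3 μM NaVO3. ATP/33P-γ-ATP at 2Km, substrate at 5Km, 1% DMSO, compound 10 to 0.0015 μM in 3-fold steps, 30–90 min at room temperature. SPA bead capture.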

In a further data set the test system is Rattus norvegicus. Put plainly: In vivo maximum time required for clearance of compound after oral (po) administration at a dose of 10 mg/kg was measured in rats. Type of data set: ADME, organism-based. More on the design: dose 10 mg/kg, route oral. The method, boiled down: as §2
Data set [7] can be described thus: Total body clearance was evaluated for the compound after i.v. administration at a dose of 5 mg/kg was measured in rats. It counts as ADME, organism-based. Details: dose 5 mg/kg, route intravenous. As to conditions: rat, in vivo, iv. Put shortly:
as §2

The target of data set [8] is Serine/threonine-protein kinase Chk1 (Homo sapiens, UniProt O14757). In words: Inhibition of Serine/threonine-protein kinase Chk1. Put shortly: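 ATP/33P-γ-ATP 2Km, substrate 5Km, 1% DMSO, compound 10–0.0015 μM, 30–90 min at room temperature. SPA.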
In a further data set the target is Insulin receptor (Homo sapiens, UniProt P06213). In words: Inhibition of IR kinase activity. The method, boiled down:
as §1

The target in data set [9] is Serine/threonine-protein kinase PAK 4 (Homo sapiens, UniProt O96013). In words: Inhibition of PAK4 kinase. Put shortly:
as §1

Data set [10] deals with Fibroblast growth factor receptor 1 (Homo sapiens, UniProt P11362). In words: Inhibition of Fibroblast growth factor receptor 1. Put shortly:
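Radiolabelled ATP at 2Km, substrate 5Km, 1% DMSO, compound 10 to 0.0015 μM, 30–90 min at room temperature. SPA capture.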

In data set [11] the target is Insulin-like growth factor 1 receptor (Homo sapiens, UniProt P08069). Put plainly: Inhibition of Insulin-like growth factor I receptor. The method, boiled down: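 IGF1R (6 nM, insect-cell recombinant) phosphorylating IRStide in 50 mM Hepes pH 7.5, 3 mM MnCl2, 1 mM DTT, 3 μM NaVO3. 33P-ATP mix at 2Km, substrate 5Km, 1% DMSO. Compound in 3-fold series from 10 μM, 30–90 min at room temperature. SPA counting.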

Data set [12] in a line: Ability of compound to bind to plasma protein was evaluated in HSA cells. It counts as ADME, cell-based. Particulars: mouse, HSA cells (so in the source), read-out: PPB. The method, boiled down:
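HPLC retention time measured on a column coupled with human serum albumin. Percent bound is assigned by comparing the retention time with those of known standards.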

The target of data set [13] is Tyrosine-protein kinase Lyn (Homo sapiens, UniProt P07948). In words: Inhibition of Protein tyrosine kinase Lyn. The method, boiled down:
as §1

In data set [14] the target is High affinity nerve growth factor receptor (Homo sapiens, UniProt P04629). In words: Inhibition of Trk A kinase activity. Put shortly:
as §1

Each structure is given as a SMILES string. pIC50: −log10 of the molar value. Where only a bound is given, the exact number is not on record here.

Sequence of Serine/threonine-protein kinase Chk1 (O14757 whole entry): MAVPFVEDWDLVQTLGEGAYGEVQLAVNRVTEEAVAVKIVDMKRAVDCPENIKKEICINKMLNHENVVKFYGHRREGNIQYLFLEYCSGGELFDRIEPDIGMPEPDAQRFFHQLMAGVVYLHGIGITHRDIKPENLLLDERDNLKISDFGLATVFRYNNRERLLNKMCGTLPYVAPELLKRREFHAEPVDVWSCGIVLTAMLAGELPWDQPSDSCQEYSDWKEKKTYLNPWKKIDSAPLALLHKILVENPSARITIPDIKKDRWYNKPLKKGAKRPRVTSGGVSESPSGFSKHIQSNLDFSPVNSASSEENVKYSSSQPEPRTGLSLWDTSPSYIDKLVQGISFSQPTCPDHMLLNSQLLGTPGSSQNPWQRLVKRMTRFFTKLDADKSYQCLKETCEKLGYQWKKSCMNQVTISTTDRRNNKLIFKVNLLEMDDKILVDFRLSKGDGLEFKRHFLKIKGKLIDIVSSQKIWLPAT
Sequence of Insulin receptor (P06213 28-758 limits assumed): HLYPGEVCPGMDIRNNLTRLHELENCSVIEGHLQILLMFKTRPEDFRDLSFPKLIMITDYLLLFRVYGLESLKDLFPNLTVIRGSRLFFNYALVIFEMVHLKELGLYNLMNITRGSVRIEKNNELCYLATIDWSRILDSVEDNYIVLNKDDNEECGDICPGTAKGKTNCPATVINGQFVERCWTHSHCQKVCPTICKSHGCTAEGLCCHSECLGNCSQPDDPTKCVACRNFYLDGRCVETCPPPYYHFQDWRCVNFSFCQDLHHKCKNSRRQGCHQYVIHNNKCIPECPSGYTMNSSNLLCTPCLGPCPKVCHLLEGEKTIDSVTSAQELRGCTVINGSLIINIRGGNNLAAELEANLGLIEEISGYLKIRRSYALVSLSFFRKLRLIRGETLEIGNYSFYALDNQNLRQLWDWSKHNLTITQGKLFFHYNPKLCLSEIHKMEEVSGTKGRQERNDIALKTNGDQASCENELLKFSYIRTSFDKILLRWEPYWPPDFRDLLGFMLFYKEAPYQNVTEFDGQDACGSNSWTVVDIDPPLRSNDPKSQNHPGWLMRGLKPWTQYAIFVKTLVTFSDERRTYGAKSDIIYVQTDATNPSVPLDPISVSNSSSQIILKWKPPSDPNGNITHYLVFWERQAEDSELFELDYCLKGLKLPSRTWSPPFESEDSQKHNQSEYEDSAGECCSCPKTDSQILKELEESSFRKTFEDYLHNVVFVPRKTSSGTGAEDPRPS
Sequence of Insulin receptor (P06213 763-1382 limits assumed): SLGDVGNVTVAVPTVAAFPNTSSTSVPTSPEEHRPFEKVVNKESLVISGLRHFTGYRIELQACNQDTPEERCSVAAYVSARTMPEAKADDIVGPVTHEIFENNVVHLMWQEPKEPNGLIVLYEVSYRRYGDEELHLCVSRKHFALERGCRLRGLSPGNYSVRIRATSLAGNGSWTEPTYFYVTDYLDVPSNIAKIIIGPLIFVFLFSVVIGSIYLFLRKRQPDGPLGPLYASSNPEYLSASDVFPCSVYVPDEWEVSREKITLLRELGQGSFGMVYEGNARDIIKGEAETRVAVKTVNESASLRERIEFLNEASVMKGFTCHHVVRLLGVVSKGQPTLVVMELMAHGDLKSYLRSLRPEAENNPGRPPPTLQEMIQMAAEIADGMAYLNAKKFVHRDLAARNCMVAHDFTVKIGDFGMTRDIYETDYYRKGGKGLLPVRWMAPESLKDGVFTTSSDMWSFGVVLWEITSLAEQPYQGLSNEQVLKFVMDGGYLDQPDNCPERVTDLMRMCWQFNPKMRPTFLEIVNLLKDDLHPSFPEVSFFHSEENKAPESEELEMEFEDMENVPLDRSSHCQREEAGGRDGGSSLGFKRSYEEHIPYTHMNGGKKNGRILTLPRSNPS
Sequence of Tyrosine-protein kinase Lyn (P07948 whole entry): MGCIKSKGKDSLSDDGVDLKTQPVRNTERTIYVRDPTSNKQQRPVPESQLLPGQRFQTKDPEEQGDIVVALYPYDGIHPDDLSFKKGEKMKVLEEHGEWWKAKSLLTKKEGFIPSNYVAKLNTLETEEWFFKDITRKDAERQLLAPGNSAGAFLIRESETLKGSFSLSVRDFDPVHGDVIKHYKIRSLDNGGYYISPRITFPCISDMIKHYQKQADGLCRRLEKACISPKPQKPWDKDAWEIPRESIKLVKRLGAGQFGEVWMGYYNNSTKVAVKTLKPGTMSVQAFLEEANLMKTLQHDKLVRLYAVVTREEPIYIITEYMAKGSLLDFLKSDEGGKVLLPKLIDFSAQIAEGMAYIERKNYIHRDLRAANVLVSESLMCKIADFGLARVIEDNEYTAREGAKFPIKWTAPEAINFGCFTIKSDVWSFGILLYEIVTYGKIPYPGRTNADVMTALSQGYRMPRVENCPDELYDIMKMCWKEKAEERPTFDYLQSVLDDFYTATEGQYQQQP
Sequence of Insulin-like growth factor 1 receptor (P08069 31-736 limits assumed): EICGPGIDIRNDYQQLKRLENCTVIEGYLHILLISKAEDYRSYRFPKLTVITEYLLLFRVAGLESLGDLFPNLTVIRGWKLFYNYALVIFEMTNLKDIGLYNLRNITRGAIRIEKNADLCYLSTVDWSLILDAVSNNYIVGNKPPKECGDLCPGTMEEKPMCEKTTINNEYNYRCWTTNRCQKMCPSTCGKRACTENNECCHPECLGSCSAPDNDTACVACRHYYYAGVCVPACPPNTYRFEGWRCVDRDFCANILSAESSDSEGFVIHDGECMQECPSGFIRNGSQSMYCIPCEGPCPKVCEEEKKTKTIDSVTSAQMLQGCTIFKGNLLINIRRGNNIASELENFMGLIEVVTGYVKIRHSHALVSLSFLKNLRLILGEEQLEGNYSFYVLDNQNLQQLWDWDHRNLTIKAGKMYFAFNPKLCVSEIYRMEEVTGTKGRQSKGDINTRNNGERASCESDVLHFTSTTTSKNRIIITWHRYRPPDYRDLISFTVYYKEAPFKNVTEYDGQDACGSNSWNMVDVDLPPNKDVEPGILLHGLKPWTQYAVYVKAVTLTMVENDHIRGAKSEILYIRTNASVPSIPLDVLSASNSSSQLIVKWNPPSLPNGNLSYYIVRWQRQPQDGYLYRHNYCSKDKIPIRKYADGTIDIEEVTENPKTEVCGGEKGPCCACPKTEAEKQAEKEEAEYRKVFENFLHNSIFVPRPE
Sequence of Insulin-like growth factor 1 receptor (P08069 741-1367 limits assumed): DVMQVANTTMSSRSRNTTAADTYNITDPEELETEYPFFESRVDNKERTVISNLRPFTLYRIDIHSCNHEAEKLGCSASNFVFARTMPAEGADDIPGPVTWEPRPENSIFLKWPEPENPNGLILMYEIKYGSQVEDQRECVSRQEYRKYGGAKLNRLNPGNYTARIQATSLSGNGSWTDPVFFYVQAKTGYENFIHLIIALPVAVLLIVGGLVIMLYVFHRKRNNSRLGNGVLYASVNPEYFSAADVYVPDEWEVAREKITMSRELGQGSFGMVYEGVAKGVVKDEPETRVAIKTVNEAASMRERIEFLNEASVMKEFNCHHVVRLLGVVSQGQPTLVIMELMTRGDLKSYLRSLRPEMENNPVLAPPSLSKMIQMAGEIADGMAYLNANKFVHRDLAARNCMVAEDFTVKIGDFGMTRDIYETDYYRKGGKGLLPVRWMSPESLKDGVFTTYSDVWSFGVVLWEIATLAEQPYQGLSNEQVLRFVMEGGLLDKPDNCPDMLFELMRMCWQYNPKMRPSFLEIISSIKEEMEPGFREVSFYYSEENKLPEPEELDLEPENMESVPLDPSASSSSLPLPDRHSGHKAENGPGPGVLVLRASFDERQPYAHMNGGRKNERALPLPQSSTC
Sequence of High affinity nerve growth factor receptor (P04629 whole entry): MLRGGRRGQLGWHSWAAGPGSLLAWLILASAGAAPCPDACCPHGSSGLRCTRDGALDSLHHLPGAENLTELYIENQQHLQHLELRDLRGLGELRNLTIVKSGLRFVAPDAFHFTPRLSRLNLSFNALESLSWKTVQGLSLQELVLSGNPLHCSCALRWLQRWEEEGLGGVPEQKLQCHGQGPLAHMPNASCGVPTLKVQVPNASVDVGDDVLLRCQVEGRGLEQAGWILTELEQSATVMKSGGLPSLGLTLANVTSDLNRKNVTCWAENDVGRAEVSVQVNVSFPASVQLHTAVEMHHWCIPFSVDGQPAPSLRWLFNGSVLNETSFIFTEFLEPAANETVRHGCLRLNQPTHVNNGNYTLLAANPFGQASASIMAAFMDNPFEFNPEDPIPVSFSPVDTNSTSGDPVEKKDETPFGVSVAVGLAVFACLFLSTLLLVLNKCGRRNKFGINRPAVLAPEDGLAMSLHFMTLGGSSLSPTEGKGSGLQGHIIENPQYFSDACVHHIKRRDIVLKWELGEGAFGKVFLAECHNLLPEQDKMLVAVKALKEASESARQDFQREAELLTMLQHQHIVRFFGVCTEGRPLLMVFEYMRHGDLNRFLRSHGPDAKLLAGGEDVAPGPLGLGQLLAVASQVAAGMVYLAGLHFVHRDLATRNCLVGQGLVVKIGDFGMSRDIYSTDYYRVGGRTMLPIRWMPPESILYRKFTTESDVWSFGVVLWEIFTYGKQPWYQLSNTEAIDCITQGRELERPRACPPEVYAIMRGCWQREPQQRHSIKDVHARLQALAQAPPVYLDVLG
Sequence of Tyrosine-protein kinase Lck (P06239 whole entry): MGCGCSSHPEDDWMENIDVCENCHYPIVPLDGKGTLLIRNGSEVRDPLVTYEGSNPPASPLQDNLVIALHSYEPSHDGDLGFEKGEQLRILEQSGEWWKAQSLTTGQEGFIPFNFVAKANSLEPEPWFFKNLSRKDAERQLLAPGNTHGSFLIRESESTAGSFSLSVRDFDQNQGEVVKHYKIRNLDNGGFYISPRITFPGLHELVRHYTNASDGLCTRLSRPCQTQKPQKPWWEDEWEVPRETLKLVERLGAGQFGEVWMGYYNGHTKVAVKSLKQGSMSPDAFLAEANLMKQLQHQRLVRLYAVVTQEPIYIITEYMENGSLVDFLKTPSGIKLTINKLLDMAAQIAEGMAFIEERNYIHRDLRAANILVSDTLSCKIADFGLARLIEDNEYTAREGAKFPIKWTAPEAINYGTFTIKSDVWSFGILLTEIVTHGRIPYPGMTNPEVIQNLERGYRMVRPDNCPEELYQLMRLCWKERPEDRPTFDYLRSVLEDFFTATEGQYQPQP

For the compound `O=C(Cc1ccc2ccccc2c1)Nc1cc(C2CC2)n[nH]1`, the pIC50 (in data set [1]; in [2]; in data set [4]; in [6]; in [8]; against Insulin receptor) was below 5.00 in each case. Besides, the pIC50 in data set [9], in data set [10], in data set [11], in data set [13] and in data set [14] was below 5.00 in each case. The compound further yielded an IC50 in data set [3] above 10 µM. The bioavailability in data set [5] is 89.8%. This compound returned a T max with Rattus norvegicus of 1.39 h. In data set [7], this compound yielded a clearance of 13.5 mL/min/kg. Also, the fraction unbound in [12] worked out at 0.01.
